# Test results from ChEMBL document CHEMBL3243986, “Synthesis and analgetic activity of some 5-aryl-2azabicyclo[3.2.1]octanes” (J Med Chem, 1978).
# The source made the active and inactive calls.
# Key:
# Mus musculus [1] = test: Analgesic activity in sc dosed CD-1 mouse assessed as inhibition of phenylquinone-induced writhing administered 15 to 90 mins prior challenge measured 5 mins post challenge; format: functional; conditions: CD-1, sc
# Method in brief: (§1)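 Male CD-1 mice, 18–24 g, five per group, dosed 15, 30, 60 or 90 min before phenyl-p-benzoquinone (0.125% in 5% aqueous ethanol); vehicle controls. Writhes were counted over 10 min, starting 5 min after challenge. For dose–response, ten mice per dose were tested at the peak time, with four doses plus control, randomized. Result given as % inhibition of writhes; ED50 by computer linear regression.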
# Mus musculus [2] = test: Analgesic activity in sc dosed CD-1 mouse assessed as delay in response to noxious heat stimuli measured after 15 to 60 mins post dosing by D'Amour-Smith tail-flick method; format: functional; conditions: CD-1, Tail
# Method in brief: (§2)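 Male CD-1 mice, ten per group, held in a plexiglass restrainer; an intense light beam served as the noxious heat stimulus, and tail-flick latency was recorded automatically. Two baseline readings were taken, unstable animals were excluded, and a cutoff was set. Dosing was sc, with vehicle at 10 mL/kg. Tests ran at 15, 30, 45 and 60 min, then at the peak time for at least three doses. Response past cutoff counted as analgesia; ED50 by linear regression.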
# Mus musculus [3] = test: Inhibition of morphine-induced mania in CD-1 mouse assessed as inhibition of stereotypic activity at 10 mg/kg, sc measured after 15 to 30 mins; format: functional; conditions: for inhibition in vivo at 10 mg/kg: CD-1, sc, route subcutaneous
# Method in brief: (§3)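 Male mice, 18–30 g, two pairs per group, dosed randomly. Controls received morphine sulfate 25 mg/kg sc; test groups received morphine plus compound. Animals were watched for 15–30 min for stereotyped increase in motor activity, and blocking of this behaviour was scored positive. For dose range, ED50 by linear regression.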
# Mus musculus [4] = test: Analgesic activity in po dosed CD-1 mouse assessed as inhibition of phenylquinone-induced writhing administered 15 to 90 mins prior challenge measured 5 mins post challenge; format: functional; conditions: CD-1, po; method in brief: as §1
# Mus musculus [5] = test: Inhibition of morphine-induced mania in sc dosed CD-1 mouse assessed as inhibition of stereotypic activity measured after 15 to 30 mins; format: functional; method in brief: as §3
# Mus musculus [6] = test: Toxicity in sc dosed CD-1 mouse assessed as physical dependence liability by infusion test; format: organism-based; conditions: in vivo
# Mus musculus [7] = test: Analgesic activity in CD-1 mouse assessed as delay in response to noxious heat stimuli at 2 mg/kg, sc measured after 15 to 60 mins post dosing by D'Amour-Smith tail-flick method relative to control; format: functional; conditions: route subcutaneous; method in brief: as §2
# Mus musculus [8] = test: Analgesic activity in CD-1 mouse assessed as delay in response to noxious heat stimuli at 25 mg/kg, sc measured after 15 to 60 mins post dosing by D'Amour-Smith tail-flick method relative to control; format: functional; conditions: route subcutaneous; method in brief: as §2
# Mus musculus [9] = test: Analgesic activity in CD-1 mouse assessed as inhibition of phenylquinone-induced writhing at 10 mg/kg, sc administered 15 to 90 mins prior challenge measured 5 mins post challenge; format: functional; conditions: CD-1, sc, route subcutaneous; method in brief: as §1
# Mus musculus [10] = test: Toxicity in sc dosed CD-1 mouse assessed as overt effects; format: organism-based; conditions: in vivo
# Mus musculus [11] = test: Analgesic activity in po dosed CD-1 mouse assessed as delay in response to noxious heat stimuli measured after 15 to 60 mins post dosing by D'Amour-Smith tail-flick method; format: functional; conditions: CD-1, Tail
smiles,measurement,setting,value
Br.Oc1cccc(C23CCC(C2)N(CCc2ccc(Cl)c(Cl)c2)CC3)c1 (racemic),ED50,Mus musculus [1],0.75 mg/kg
same,ED50,Mus musculus [2],2.73 mg/kg
same,inhibition,Mus musculus [3],inactive
Br.Oc1cccc(C23CCC(C2)N(CCc2cccc(Cl)c2)CC3)c1 (racemic),ED50,Mus musculus [1],0.46 mg/kg
same,ED50,Mus musculus [2],5.46 mg/kg
same,inhibition in vivo at 10 mg/kg,Mus musculus [3],20%
Br.Oc1cccc(C23CCC(C2)N(CCc2ccc(Cl)cc2)CC3)c1 (racemic),ED50,Mus musculus [1],0.42 mg/kg
same,ED50,Mus musculus [2],7.32 mg/kg
same,inhibition in vivo at 10 mg/kg,Mus musculus [3],50%
Br.Oc1cccc(C23CCC(C2)N(CCc2ccccc2)CC3)c1 (racemic),ED50,Mus musculus [1],0.68 mg/kg
same,ED50,Mus musculus [4],60.9 mg/kg
same,ED50,Mus musculus [2],6.45 mg/kg
same,ED50,"Mus musculus [5]; CD-1, sc",1.06 mg/kg
same,Activity,Mus musculus [6],Non-toxic
Br.O=C(CCCN1CCC2(c3cccc(O)c3)CCC1C2)c1ccc(F)cc1 (racemic),ED50,Mus musculus [1],0.35 mg/kg
same,Activity,Mus musculus [7],40%
same,ED50,"Mus musculus [5]; CD-1, sc",2.01 mg/kg
Br.Oc1cccc(C23CCC(C2)N(Cc2ccco2)CC3)c1 (racemic),ED50,Mus musculus [1],22.7 mg/kg
same,ED50,Mus musculus [2],10 mg/kg
same,ED50,"Mus musculus [5]; CD-1, sc",3.7 mg/kg
Br.CC(C)=CCN1CCC2(c3cccc(O)c3)CCC1C2 (racemic),ED50,Mus musculus [1],25 mg/kg
same,Activity,Mus musculus [8],20%
same,inhibition,Mus musculus [3],inactive
Br.Oc1cccc(C23CCC(C2)N(CC2CC2)CC3)c1 (racemic),ED50,Mus musculus [1],5.44 mg/kg
same,Activity,Mus musculus [8],30%
same,inhibition in vivo at 10 mg/kg,Mus musculus [3],20%
Br.CCCCCN1CCC2(c3cccc(O)c3)CCC1C2 (racemic),ED50,Mus musculus [1],8.34 mg/kg
same,Activity,Mus musculus [8],20%
same,ED50,"Mus musculus [5]; CD-1, sc",4.31 mg/kg
Br.CCCCN1CCC2(c3cccc(O)c3)CCC1C2 (racemic),ED50,Mus musculus [1],8.66 mg/kg
same,Activity,Mus musculus [8],30%
same,inhibition in vivo at 10 mg/kg,Mus musculus [3],40%
Br.CCCN1CCC2(c3cccc(O)c3)CCC1C2 (racemic),ED50,Mus musculus [1],8.79 mg/kg
same,Activity,Mus musculus [8],20%
same,inhibition,Mus musculus [3],inactive
Br.CCN1CCC2(c3cccc(O)c3)CCC1C2 (racemic),Activity,Mus musculus [8],30%
same,inhibition in vivo at 10 mg/kg,Mus musculus [9],41%
same,inhibition,Mus musculus [3],inactive
Br.CN1CCC2(c3cccc(O)c3)CCC1C2 (racemic),ED50,Mus musculus [1],10 mg/kg
same,Activity,Mus musculus [8],40%
Br.COc1cccc(C23CCC(C2)N(CCc2ccccc2)CC3)c1 (racemic),ED50,Mus musculus [1],5.99 mg/kg
same,ED50,Mus musculus [2],13 mg/kg
same,ED50,Mus musculus [5],Active
Br.COc1cccc(C23CCC(C2)N(CCCC(=O)c2ccc(F)cc2)CC3)c1 (racemic),ED50,Mus musculus [1],0.85 mg/kg
same,Activity,Mus musculus [7],10%
same,ED50,"Mus musculus [5]; CD-1, sc",3.7 mg/kg
Br.CCCCCN1CCC2(c3cccc(OC)c3)CCC1C2 (racemic),ED50,Mus musculus [1],5.77 mg/kg
same,Activity,Mus musculus [8],40%
same,inhibition,Mus musculus [3],inactive
Br.CCCCN1CCC2(c3cccc(OC)c3)CCC1C2 (racemic),ED50,Mus musculus [1],4.87 mg/kg
same,ED50,Mus musculus [2],9.71 mg/kg
same,inhibition,Mus musculus [3],inactive
Br.CCCN1CCC2(c3cccc(OC)c3)CCC1C2 (racemic),ED50,Mus musculus [1],7.4 mg/kg
same,Activity,Mus musculus [8],40%
same,ED50,"Mus musculus [5]; CD-1, sc",8.3 mg/kg
Br.CCN1CCC2(c3cccc(OC)c3)CCC1C2 (racemic),ED50,Mus musculus [1],11.9 mg/kg
same,ED50,Mus musculus [2],17.7 mg/kg
same,inhibition in vivo at 10 mg/kg,Mus musculus [3],10%
Br.COc1cccc(C23CCC(C2)N(C)CC3)c1 (racemic),ED50,Mus musculus [1],6.96 mg/kg
same,Activity,Mus musculus [8],10%
same,ED50,"Mus musculus [5]; CD-1, sc",50 mg/kg
Br.Cc1ccc(CCN2CCC3(c4cccc(O)c4)CCC2C3)cc1 (racemic),ED50,Mus musculus [1],0.58 mg/kg
same,ED50,Mus musculus [2],8.54 mg/kg
same,ED50,"Mus musculus [5]; CD-1, sc",≤ 10 mg/kg
Br.Oc1ccc(CCN2CCC3(c4cccc(O)c4)CCC2C3)cc1 (racemic),ED50,Mus musculus [1],2.08 mg/kg
same,ED50,Mus musculus [2],25 mg/kg
same,inhibition in vivo at 10 mg/kg,Mus musculus [3],20%
same,Activity,Mus musculus [10],Toxic
Br.Oc1cccc(C23CCC(C2)N(CCc2cccs2)CC3)c1 (racemic),ED50,Mus musculus [1],0.72 mg/kg
same,ED50,Mus musculus [2],11 mg/kg
same,ED50,"Mus musculus [5]; CD-1, sc",10 mg/kg
Br.CC(=O)Oc1cccc(C23CCC(C2)N(C)CC3)c1 (racemic),ED50,Mus musculus [1],14.1 mg/kg
same,Activity,Mus musculus [8],14%
same,ED50,"Mus musculus [5]; CD-1, sc",16 mg/kg
Br.CC(=O)Oc1cccc(C23CCC(C2)N(CCc2ccccc2)CC3)c1 (racemic),ED50,Mus musculus [1],1 mg/kg
same,ED50,Mus musculus [4],15.2 mg/kg
same,ED50,Mus musculus [2],2.82 mg/kg
same,ED50,Mus musculus [11],35 mg/kg
same,inhibition,Mus musculus [3],inactive
Br.CC(=O)Oc1cccc(C23CCC(C2)N(CCc2cccs2)CC3)c1 (racemic),ED50,Mus musculus [1],0.95 mg/kg
same,ED50,Mus musculus [4],64 mg/kg
same,ED50,Mus musculus [2],≤ 3.8 mg/kg
CC(C)=CCN1CC[C@]2(C)c3cc(O)ccc3C[C@H]1[C@H]2C [(+)-PENTAZOCINE],ED50,Mus musculus [1],2.4 mg/kg
same,ED50,Mus musculus [2],14.6 mg/kg
same,ED50,"Mus musculus [5]; CD-1, sc",13.8 mg/kg
CN1CC[C@]23c4c5ccc(O)c4O[C@H]2[C@@H](O)C=C[C@H]3[C@H]1C5 [MORPHINE],ED50,Mus musculus [1],0.68 mg/kg
C=CCN1CC[C@]23c4c5ccc(O)c4O[C@H]2[C@@H](O)C=C[C@H]3[C@H]1C5 [NALORPHINE],ED50,"Mus musculus [5]; CD-1, sc",0.43 mg/kg
